ChEMBL document CHEMBL3045648, “Proapoptotic effects of novel pentabromobenzylisothioureas in human leukemia cell lines” (2012)
Calls of active or inactive are those of the source. The rule behind the calls is not given here.

tested on: K562; experiment: Induction of cell cycle arrest in Homo sapiens (human) K562 cells assessed as decrease in G2/M phase cells after 48 hr by PI-staining based flow cytometric analysis; assay type: functional; conditions: not given
Method in brief: (§1)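 Cells treated 48 h with DMSO solvent controls, washed in cold PBS and fixed in 70% ethanol at −20°C for at least 24 h. Stained 30 min in the dark at room temperature with 50 μg/ml PI and 100 μg/ml RNase in PBS/0.1% Triton X-100. DNA content measured by flow cytometry and phase percentages modelled; mean ± SD, n ≥ 4.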

| SMILES | Activity |
| --- | --- |
| Br.N=C(N)SCc1c(Br)c(Br)c(Br)c(Br)c1Br | Dose-dependent effect |
| Br.CCNC(=N)SCc1c(Br)c(Br)c(Br)c(Br)c1Br | Dose-dependent effect |
| Br.CNC(=N)SCc1c(Br)c(Br)c(Br)c(Br)c1Br | Dose-dependent effect |

tested on: K562; experiment: Induction of cell cycle arrest in Homo sapiens (human) K562 cells assessed as cells accumulation of G1/S phase cells after 48 hr by PI-staining based flow cytometric analysis; assay type: functional; conditions: not given; method in brief: as §1

| SMILES | Activity |
| --- | --- |
| Br.N=C(N)SCc1c(Br)c(Br)c(Br)c(Br)c1Br | Dose-dependent effect |
| Br.CCNC(=N)SCc1c(Br)c(Br)c(Br)c(Br)c1Br | Dose-dependent effect |
| Br.CNC(=N)SCc1c(Br)c(Br)c(Br)c(Br)c1Br | Dose-dependent effect |

tested on: K562; experiment: Induction of cell cycle arrest in Homo sapiens (human) K562 cells assessed as accumulation of G1 phase cells after 48 hr by PI-staining based flow cytometric analysis; assay type: functional; conditions: not given; method in brief: as §1

| SMILES | Activity |
| --- | --- |
| Br.N=C(N)SCc1c(Br)c(Br)c(Br)c(Br)c1Br | Dose-dependent effect |
| Br.CCNC(=N)SCc1c(Br)c(Br)c(Br)c(Br)c1Br | Dose-dependent effect |
| Br.CNC(=N)SCc1c(Br)c(Br)c(Br)c(Br)c1Br | Dose-dependent effect |

tested on: HL-60; experiment: Induction of cell cycle arrest in Homo sapiens (human) HL60 cells assessed as decrease in G2/M phase cells after 48 hr by PI-staining based flow cytometric analysis; assay type: functional; conditions: not given; method in brief: as §1

| SMILES | Activity |
| --- | --- |
| Br.N=C(N)SCc1c(Br)c(Br)c(Br)c(Br)c1Br | Dose-dependent effect |
| Br.CCNC(=N)SCc1c(Br)c(Br)c(Br)c(Br)c1Br | Dose-dependent effect |
| Br.CNC(=N)SCc1c(Br)c(Br)c(Br)c(Br)c1Br | Dose-dependent effect |

tested on: HL-60; experiment: Induction of cell cycle arrest in Homo sapiens (human) HL60 cells assessed as cells accumulation of G1/S phase cells after 48 hr by PI-staining based flow cytometric analysis; assay type: functional; conditions: not given; method in brief: as §1

| SMILES | Activity |
| --- | --- |
| Br.N=C(N)SCc1c(Br)c(Br)c(Br)c(Br)c1Br | Dose-dependent effect |
| Br.CCNC(=N)SCc1c(Br)c(Br)c(Br)c(Br)c1Br | Dose-dependent effect |
| Br.CNC(=N)SCc1c(Br)c(Br)c(Br)c(Br)c1Br | Dose-dependent effect |

tested on: HL-60; experiment: Induction of cell cycle arrest in Homo sapiens (human) HL60 cells assessed as accumulation of G1 phase cells after 48 hr by PI-staining based flow cytometric analysis; assay type: functional; conditions: not given; method in brief: as §1

| SMILES | Activity |
| --- | --- |
| Br.N=C(N)SCc1c(Br)c(Br)c(Br)c(Br)c1Br | Dose-dependent effect |
| Br.CCNC(=N)SCc1c(Br)c(Br)c(Br)c(Br)c1Br | Dose-dependent effect |
| Br.CNC(=N)SCc1c(Br)c(Br)c(Br)c(Br)c1Br | Dose-dependent effect |

tested on: K562; experiment: Induction of apoptosis in Homo sapiens (human) K562 cells assessed as PARP cleavage at 10 uM after 48 hr by FITC conjugated antiPARP-staining based flow cytometric analysis; assay type: functional, cell-based; conditions: not given
Method in brief: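 Cells in RPMI-1640 with 10% heat-inactivated FBS, seeded at 2.5 × 10^5 cells/ml and treated from DMSO solution. Controls got the same solvent volume. Harvested 48 h post-treatment and washed twice in PBS. Stained with FITC anti-PARP antibody specific for the 85 kDa cleaved fragment. Flow cytometry reported fluorescence intensity, with negative (M1) and positive (M2) gates.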

| SMILES | Activity |
| --- | --- |
| Br.CNC(=N)SCc1c(Br)c(Br)c(Br)c(Br)c1Br | Active |

tested on: K562; experiment: Induction of apoptosis in Homo sapiens (human) K562 cells assessed as mitochondrial membrane depolarization at 10 uM after 48 hr by JC-1 staining based flow cytometric analysis (reference value: 6.1 +/- 0.9%); assay type: functional; conditions: not given

| SMILES | Activity |
| --- | --- |
| Br.N=C(N)SCc1c(Br)c(Br)c(Br)c(Br)c1Br | 63.8% |
| Br.CCNC(=N)SCc1c(Br)c(Br)c(Br)c(Br)c1Br | 62.2% |
| Br.CNC(=N)SCc1c(Br)c(Br)c(Br)c(Br)c1Br | 81.8% |

tested on: HL-60; experiment: Induction of apoptosis in Homo sapiens (human) HL60 cells assessed as mitochondrial membrane depolarization at 5 uM after 48 hr by JC-1 staining based flow cytometric analysis (reference value: 7.7 +/- 2.4%); assay type: functional; conditions: not given

| SMILES | Activity |
| --- | --- |
| Br.N=C(N)SCc1c(Br)c(Br)c(Br)c(Br)c1Br | 21.9% |
| Br.CCNC(=N)SCc1c(Br)c(Br)c(Br)c(Br)c1Br | 30.1% |
| Br.CNC(=N)SCc1c(Br)c(Br)c(Br)c(Br)c1Br | 24.4% |

tested on: K562; experiment: Induction of apoptosis in Homo sapiens (human) K562 cells from 24 to 48 hr by annexinV/PI-staining based flow cytometric analysis; assay type: functional, cell-based; conditions: not given
Method in brief: (§2)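 Cells seeded at 2.5 × 10^5 cells/ml in RPMI-1640/10% FBS, treated 24 or 48 h, DMSO solvent controls. Rinsed twice in cold PBS and resuspended at 2 × 10^6 cells/ml in binding buffer. Labelled with annexin V-FITC and PI for 15 min at room temperature in the dark. Flow cytometry within 1 h; mean ± SD, n ≥ 4.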

| SMILES | Activity |
| --- | --- |
| Br.N=C(N)SCc1c(Br)c(Br)c(Br)c(Br)c1Br | Dose-dependent effect |
| Br.CCNC(=N)SCc1c(Br)c(Br)c(Br)c(Br)c1Br | Dose-dependent effect |
| Br.CNC(=N)SCc1c(Br)c(Br)c(Br)c(Br)c1Br | Dose-dependent effect |

tested on: HL-60; experiment: Induction of apoptosis in Homo sapiens (human) HL60 cells from 24 to 48 hr by annexinV/PI-staining based flow cytometric analysis; assay type: functional, cell-based; conditions: not given; method in brief: as §2

| SMILES | Activity |
| --- | --- |
| Br.N=C(N)SCc1c(Br)c(Br)c(Br)c(Br)c1Br | Dose-dependent effect |
| Br.CCNC(=N)SCc1c(Br)c(Br)c(Br)c(Br)c1Br | Dose-dependent effect |
| Br.CNC(=N)SCc1c(Br)c(Br)c(Br)c(Br)c1Br | Dose-dependent effect |

tested on: K562; experiment: Induction of apoptosis in Homo sapiens (human) K562 cells at 10 to 20 uM by annexinV/PI-staining based flow cytometric analysis; assay type: functional, cell-based; conditions: TDE = time-dependent effect; method in brief: as §2

| SMILES | Activity |
| --- | --- |
| Br.N=C(N)SCc1c(Br)c(Br)c(Br)c(Br)c1Br | tde |
| Br.CCNC(=N)SCc1c(Br)c(Br)c(Br)c(Br)c1Br | tde |
| Br.CNC(=N)SCc1c(Br)c(Br)c(Br)c(Br)c1Br | tde |

tested on: HL-60; experiment: Induction of apoptosis in Homo sapiens (human) HL60 cells at 5 to 8 uM by annexinV/PI-staining based flow cytometric analysis; assay type: functional, cell-based; conditions: TDE = time-dependent effect; method in brief: as §2

| SMILES | Activity |
| --- | --- |
| Br.N=C(N)SCc1c(Br)c(Br)c(Br)c(Br)c1Br | tde |
| Br.CCNC(=N)SCc1c(Br)c(Br)c(Br)c(Br)c1Br | tde |
| Br.CNC(=N)SCc1c(Br)c(Br)c(Br)c(Br)c1Br | tde |
